Measurements of several laboratories.
Target: Protein kinase C delta type (PRKCD, Homo sapiens, UniProt Q05655)

SMILES | test | conditions | remaining binding
N[C@@H]1CCN(c2nccc(-c3cnn4ncccc34)n2)C1 | binding | 1 µM | 96%
O=C(NCC1CCOCC1)c1n[nH]cc1NC(=O)c1c(F)cccc1F | binding, competition with immobilised ligand | 1 µM | 100%
O=C(c1ccc(Nc2ncc(Cl)c(-c3ccc(Cl)s3)n2)cc1)N1CCC(N2CCCC2)CC1 | binding, competition with immobilised ligand | 1 µM | 48%
c1cnn2ncc(-c3ccnc(N4CCC45COC5)n3)c2c1 | binding | 1 µM | 100%
O=C(Nc1cnc(Oc2ccc(F)cc2)nc1)N1CCc2ncccc2[C@@H]1c1ccc(F)cc1 | cell-free assay, competition with immobilised ligand | 1 µM | 87%
F[C@@H]1CCN(c2nccc(-c3cnn4ncccc34)n2)C1 | binding | 1 µM | 100%
O=C(NCCCN1CCOCC1)c1ccc(Nc2nccc(-c3cc4ccccc4s3)n2)cc1 | binding, competition with immobilised ligand | 1 µM | 81%
CC1CCCN1c1nccc(-c2cnn3ncccc23)n1 (stereo not drawn) | binding | 1 µM | 100%
O=C1NC(c2ccccn2)Sc2ccccc21 (stereo not drawn) | cell-free assay, competition with immobilised ligand | 1 µM | 71%
C[C@@H](c1ccc(-n2cnc3c(N)ncnc32)cc1)N1CCc2nn(C)c(Cc3ccccc3)c2C1=O | binding, competition with immobilised ligand | 0.1 µM | 100%
O=C(NCc1ncc(C(F)(F)F)cc1Cl)c1ccc2c(c1)C1(CCS(=O)(=O)CC1)[C@@H](C1CC1)N2S(=O)(=O)c1ccc(F)cc1 | cell-free assay, competition with immobilised ligand | 1 µM | 100%
CCN1CCN(Cc2ccc(C(=O)Nc3ccc(C)c(Oc4ccc5c(c4)CC(=O)N5)c3)cc2C(F)(F)F)CC1 | binding, competition with immobilised ligand | 1 µM | 96%
COc1ncc2cc3ccccc3nc2c1C#N | cell-free assay, competition with immobilised ligand | 5 µM | 75%
Cc1cnc(Nc2ccc(C(=O)N3CCC(N4CCCC4)CC3)cc2)nc1-c1cc2ccccc2s1 | binding, competition with immobilised ligand | 1 µM | 23%
c1cncc(-c2cccc(Nc3nccc(NC4CCCCC4)n3)c2)c1 | binding, competition with immobilised ligand | 10 µM | 45%
Cc1cc(NC(=O)c2cccc(S(F)(F)(F)(F)F)c2)cc(-n2ccn3nc(-c4cccnc4)cc23)c1 | cell-free assay, competition with immobilised ligand | 1 µM | 95.8%
CN(c1nccc(-c2cnn3ncccc23)n1)C1CC1 | binding | 1 µM | 85%
Cc1nc(N2CC[C@@H](O)C2)ncc1-c1cc(C(F)(F)F)cc2[nH]ncc12 | cell-free assay, competition with immobilised ligand | 1 µM | 94%
CNC(=O)[C@@H]1CC[C@@H](n2c(-c3ccc4cnccc4c3)nc3ccc(C(=O)NCc4cccc(C(N)=O)c4)cc32)C1 | binding, competition with immobilised ligand | 1 µM | 81%
C[C@H](c1ccnc(Nc2nc3ccc(-c4cc(N(C)C)ncn4)cc3[nH]2)c1)N1CCN(C(=O)CC(F)(F)F)CC1 | cell-free assay, competition with immobilised ligand | 0.1 µM | 100%
C[C@H]1CCN(c2nccc(-c3cnn4ncccc34)n2)C1 | binding | 1 µM | 100%
